Assay [1] concerns the target T1, Coagulation factor X (Homo sapiens, UniProt P00742). The assay can be described thus: In vitro inhibition of coagulation factor Xa. The method in brief: (§1)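 Enzyme was preincubated 1 h at room temperature with inhibitor across 14 concentrations (1 nM–100 μM final). A405 was read kinetically over 10 min at 37 °C. Percent inhibition came from the linear progress-curve slopes, typically in duplicate.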

Assay [2] deals with T2, Plasminogen (Homo sapiens, UniProt P00747). The assay can be described thus: Compound was tested for in vitro inhibitory activity against plasmin. The method in brief:
as §1

Assay [3] deals with T3, Prothrombin (Homo sapiens, UniProt P00734). The assay can be described thus: Compound was tested for in vitro inhibitory activity against thrombin at 100 uM.
Assay [4] concerns the target T4, Serine protease 1 (Homo sapiens, UniProt P07477). The experiment in a line: In vitro inhibitory activity against trypsin. The procedure, abridged:
as §1

For assay [5], the target named is T3, Prothrombin. The assay can be described thus: Inhibition of thrombin. The method in brief:
as §1

The target in assay [6] is T2, Plasminogen. The assay can be described thus: Inhibition of plasmin at 100 uM.
Assay [7] addresses T3, Prothrombin. The assay can be described thus: Inhibition of thrombin at 100 uM.
Assay [8] deals with T4, Serine protease 1. The assay can be described thus: In vitro inhibitory activity against trypsin at 100 uM.
Assay [9] concerns the target T1, Coagulation factor X. The experiment in a line: Compound was tested for in vitro inhibitory activity against Coagulation factor X at 100 uM.
Assay [10] concerns Canis familiaris. The experiment in a line: effect on the time to occlusion(TO) in the dog electrolytic injury model at the 0 ug/kg/min to the vein. Format: functional, Canis lupus familiaris. The method in brief:
(§2)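 Anesthetized dogs received electrolytic injury to the endothelium as the thrombotic stimulus in the femoral artery and a vein. Agent was infused continuously at 0 (control), 1.25, 2.5, 5 or 10 μg/kg/min. Time to occlusion was recorded up to a maximum of 240 min. n = 12 control, 4 at 1.25, and 5 at each other dose; mean ± SEM.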

The species entered for assay [11] is Oryctolagus cuniculus. The experiment in a line: In Vitro evaluation for the concentration for 2 fold prolongation of Prolonged activated partial thromboplastin Time (aPTT) assay in rabbit. The format is functional. The procedure, abridged:
(§3)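 Clotting assays (PT or aPTT) used pooled plasma from the named species with added inhibitor. The value is the concentration giving a 2-fold prolongation of clotting time. Determinations were done in duplicate.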

For assay [12], the species on record is Homo sapiens. The assay can be described thus: In Vitro evaluation for the concentration for 2 fold prolongation of Prothrombin Time (PT) assay in human.
For assay [13], the species on record is Canis lupus familiaris. The assay can be described thus: In Vitro evaluation for the concentration for 2 fold prolongation of Prothrombin Time (PT) assay in dog.
Assay [14] has as its system Canis familiaris. The assay can be described thus: effect on the time to occlusion(TO) in the dog electrolytic injury model at the 10 ug/kg/min to the artery. The format is functional, Canis lupus familiaris. The procedure, abridged: as §2
For assay [15], the system named is Canis familiaris. The experiment in a line: effect on the time to occlusion(TO) in the dog electrolytic injury model at the 0 ug/kg/min to the artery. Format: functional, Canis lupus familiaris. The procedure, abridged: as §2
Assay [16] deals with Vitamin K-dependent protein C (Homo sapiens, UniProt P04070). The assay can be described thus: Compound was tested for in vitro inhibitory activity against activated protein C.
Assay [17] concerns Canis familiaris. The assay can be described thus: effect on the time to occlusion(TO) in the dog electrolytic injury model at the 5 ug/kg/min to the artery. The format is functional, Canis lupus familiaris. The method in brief: as §2
Assay [18] relates to Canis familiaris. The assay can be described thus: effect on the time to occlusion(TO) in the dog electrolytic injury model at the 2.5 ug/kg/min to the artery. The format is functional, Canis lupus familiaris. The procedure, abridged: as §2
For assay [19], the species on record is Homo sapiens. The experiment in a line: In Vitro evaluation for the concentration for 2 fold prolongation of Prolonged activated partial thromboplastin Time (aPTT) assay in human. The format is functional. The method in brief:
as §3

The test system of assay [20] is Canis familiaris. The experiment in a line: effect on the time to occlusion(TO) in the dog electrolytic injury model at the 2.5 ug/kg/min to the vein. The format is functional, Canis lupus familiaris. The procedure, abridged: as §2
Assay [21] relates to Canis familiaris. The assay can be described thus: effect on the time to occlusion(TO) in the dog electrolytic injury model at the 1.25 ug/kg/min to the artery. The format is functional, Canis lupus familiaris. The procedure, abridged:
as §2

Assay [22] has as its system Canis familiaris. The assay can be described thus: effect on the time to occlusion(TO) in the dog electrolytic injury model at the 5 ug/kg/min to the vein. Format: functional, Canis lupus familiaris. The procedure, abridged:
as §2

In assay [23] the target is T1, Coagulation factor X. The experiment in a line: Compound was tested for in vitro inhibitory activity against Prothrombinase.
Assay [24] has as its system Canis familiaris. The experiment in a line: effect on the time to occlusion(TO) in the dog electrolytic injury model at the 10 ug/kg/min to the vein. The format is functional, Canis lupus familiaris. The procedure, abridged: as §2
Assay [25] deals with Oryctolagus cuniculus. The assay can be described thus: effect on the time to occlusion in the rabbit Veno-venous Shunt model by administering through intravenous (IV) bolus (30 ug/kg) + infusion (1 ug/kg/min). The format is functional. The procedure, abridged:
(§4)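 Rabbit veno-venous shunt containing cotton threads. Test agent was given as an iv bolus plus continuous infusion at the stated dose. The endpoint was time to occlusion of the shunt vessel, observed over a 2-h window. Incidence of occlusion per group was recorded. n = 5 per dose group, mean ± SE.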

The nature of assay [26]: Compound was tested for in vitro inhibitory activity against Chymotrypsinogen at 100 uM.
The species named for assay [27] is Oryctolagus cuniculus. The experiment in a line: In Vitro evaluation for the concentration for 2 fold prolongation of Prothrombin Time (PT) assay in rabbit. Format: functional. The method in brief: as §3
Assay [28] deals with Oryctolagus cuniculus. The assay can be described thus: effect on the time to occlusion in the rabbit Veno-venous Shunt model by administering through intravenous (IV) bolus (60 ug/kg) + infusion (2 ug/kg/min). Format: functional. The method in brief:
as §4

For assay [29], the system named is Oryctolagus cuniculus. The assay can be described thus: effect on the time to occlusion in the rabbit Veno-venous Shunt model by administering through intravenous (IV) bolus (90 ug/kg) + infusion (3 ug/kg/min). The format is functional. The method in brief: as §4
For assay [30], the species on record is Canis lupus familiaris. The assay can be described thus: In Vitro evaluation for the concentration for 2 fold prolongation of Prolonged activated partial thromboplastin Time (aPTT) assay in dog.
For assay [31], the system named is Canis familiaris. The experiment in a line: effect on the time to occlusion(TO) in the dog electrolytic injury model at the 1.25 ug/kg/min to the vein. Format: functional, Canis lupus familiaris. The method in brief: as §2
Assay [32] addresses T5, Coagulation factor VII (Homo sapiens) (UniProt P08709).
T5 sequence (whole entry): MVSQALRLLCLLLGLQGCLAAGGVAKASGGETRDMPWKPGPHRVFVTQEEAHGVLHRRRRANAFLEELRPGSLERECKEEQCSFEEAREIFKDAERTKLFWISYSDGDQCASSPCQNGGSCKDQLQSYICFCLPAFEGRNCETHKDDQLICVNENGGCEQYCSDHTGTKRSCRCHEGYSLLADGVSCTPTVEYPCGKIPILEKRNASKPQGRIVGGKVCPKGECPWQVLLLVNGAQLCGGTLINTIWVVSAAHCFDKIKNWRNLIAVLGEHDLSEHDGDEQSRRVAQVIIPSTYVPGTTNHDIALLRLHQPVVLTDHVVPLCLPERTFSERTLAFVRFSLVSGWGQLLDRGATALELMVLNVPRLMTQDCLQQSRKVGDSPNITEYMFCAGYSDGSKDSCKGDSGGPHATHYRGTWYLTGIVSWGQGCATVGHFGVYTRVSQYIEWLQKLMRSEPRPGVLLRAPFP
The experiment in a line: Compound was tested for in vitro inhibitory activity against coagulation factor VII at 100 uM.

Consider eight compounds from ChEMBL document CHEMBL1133480, “Rational design, synthesis, and biological activity of benzoxazinones as novel factor Xa inhibitors” (J Med Chem, 2000).

T2 sequence (P00747 97-580 limits assumed): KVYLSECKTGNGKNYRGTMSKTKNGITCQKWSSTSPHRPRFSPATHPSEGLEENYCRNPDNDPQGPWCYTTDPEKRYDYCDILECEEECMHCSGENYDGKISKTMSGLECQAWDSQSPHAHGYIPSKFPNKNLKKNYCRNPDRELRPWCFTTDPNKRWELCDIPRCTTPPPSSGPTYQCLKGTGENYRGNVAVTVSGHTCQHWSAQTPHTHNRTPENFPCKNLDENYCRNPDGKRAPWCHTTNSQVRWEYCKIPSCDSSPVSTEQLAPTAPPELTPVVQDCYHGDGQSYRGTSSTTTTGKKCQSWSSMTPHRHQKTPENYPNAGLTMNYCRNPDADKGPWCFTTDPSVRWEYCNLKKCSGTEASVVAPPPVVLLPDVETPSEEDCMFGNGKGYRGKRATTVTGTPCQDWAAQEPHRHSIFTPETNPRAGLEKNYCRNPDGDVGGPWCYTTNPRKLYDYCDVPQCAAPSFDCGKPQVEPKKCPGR
T2 sequence (P00747 581-810 limits assumed): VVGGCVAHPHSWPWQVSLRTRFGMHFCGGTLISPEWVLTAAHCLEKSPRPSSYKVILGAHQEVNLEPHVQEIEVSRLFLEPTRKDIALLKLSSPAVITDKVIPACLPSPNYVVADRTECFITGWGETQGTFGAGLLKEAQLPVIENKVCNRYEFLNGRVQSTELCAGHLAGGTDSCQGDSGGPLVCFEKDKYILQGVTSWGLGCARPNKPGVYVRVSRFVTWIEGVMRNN
T1 sequence (P00742 41-179 limits assumed): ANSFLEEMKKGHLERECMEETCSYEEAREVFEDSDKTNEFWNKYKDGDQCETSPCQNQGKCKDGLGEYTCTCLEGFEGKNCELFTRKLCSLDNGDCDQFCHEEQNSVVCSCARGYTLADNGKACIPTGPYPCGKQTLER
T1 sequence (P00742 235-488 limits assumed): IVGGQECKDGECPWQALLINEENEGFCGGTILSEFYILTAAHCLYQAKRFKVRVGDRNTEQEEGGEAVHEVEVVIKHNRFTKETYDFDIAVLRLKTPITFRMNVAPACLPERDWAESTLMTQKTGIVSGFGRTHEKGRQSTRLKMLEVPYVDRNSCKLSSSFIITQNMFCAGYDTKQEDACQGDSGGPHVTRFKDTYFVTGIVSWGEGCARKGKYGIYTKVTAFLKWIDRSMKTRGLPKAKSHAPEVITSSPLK
T4 sequence (P07477 whole entry): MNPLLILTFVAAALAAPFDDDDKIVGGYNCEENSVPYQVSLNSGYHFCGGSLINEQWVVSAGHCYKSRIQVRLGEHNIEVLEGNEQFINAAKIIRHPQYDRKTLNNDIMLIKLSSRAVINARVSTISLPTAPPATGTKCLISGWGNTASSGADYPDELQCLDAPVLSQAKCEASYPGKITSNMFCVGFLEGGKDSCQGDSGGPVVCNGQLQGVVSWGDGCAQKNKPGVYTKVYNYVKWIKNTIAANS
Chain of Vitamin K-dependent protein C (P04070 43-197 limits assumed): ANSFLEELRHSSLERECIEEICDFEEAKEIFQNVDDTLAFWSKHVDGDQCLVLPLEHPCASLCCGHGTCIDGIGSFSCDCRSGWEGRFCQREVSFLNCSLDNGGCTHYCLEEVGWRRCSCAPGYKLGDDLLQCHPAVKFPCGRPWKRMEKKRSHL
Chain of Vitamin K-dependent protein C (P04070 212-461 limits assumed): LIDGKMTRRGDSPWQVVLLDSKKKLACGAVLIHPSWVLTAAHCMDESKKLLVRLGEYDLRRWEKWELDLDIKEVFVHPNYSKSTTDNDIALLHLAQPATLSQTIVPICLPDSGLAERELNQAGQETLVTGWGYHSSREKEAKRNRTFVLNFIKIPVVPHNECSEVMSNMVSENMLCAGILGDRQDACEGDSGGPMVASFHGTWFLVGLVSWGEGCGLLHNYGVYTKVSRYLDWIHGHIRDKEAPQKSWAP

As a reminder, the IC50 is the midpoint of a concentration-inhibition curve. For orientation: inhibition means the change of the read-out against control, counted positive when it falls. Read a high inhibition as strong suppression. Consider `CC1CCCC(C)N1CCCCCN1C(=O)C(c2cccc(CN)c2)Oc2ccccc21` (stereo not drawn), for which the values for the IC50 at Coagulation factor X [1], on Plasminogen [2] and against Serine protease 1 [4] were 840 nM, 25000 nM and 7800 nM, respectively. Besides, the inhibition against Prothrombin [3] worked out at 64%.

Regarding `CC1CCCC(C)N1CCCCCCN1C(=O)C(c2cccc(C(=N)N)c2)Oc2ccccc21` (stereo not drawn), the IC50 at Coagulation factor X [1] was 68 nM; against Plasminogen [2] it was 12000 nM; against Prothrombin [5], 5600 nM; against Serine protease 1 [4], 2100 nM.

On to `COc1cc(C2Oc3ccccc3N(CCCCCN3C(C)CCCC3C)C2=O)cc(OC)c1OC` (stereo not drawn), for which the inhibition against Plasminogen [6] amounted to 20%; at Prothrombin [7], 30%; against Serine protease 1 [8], 12%; at Coagulation factor X [9] it was 30%.

In the case of `COc1ccc(C2Oc3ccccc3N(CCCCCN3C(C)CCCC3C)C2=O)cc1OC` (stereo not drawn), the inhibition turned out to be 0% at Plasminogen [6], 0% on Prothrombin [7], 0% against Serine protease 1 [8] and 31% on Coagulation factor X [9].

For the compound `CC1CCCC(C)N1CCCCCN1C(=O)C(c2cccc(C(=N)N)c2)Oc2ccccc21` (stereo not drawn), the TO in the assay on Canis familiaris [10] was 120 min; with Canis familiaris [14], 240 min; in the assay on Canis familiaris [15], 87 min; with Canis familiaris [17], 240 min; in the assay with Canis familiaris [18], 167 min; with Canis familiaris [20], 144 min. In addition, the TO was determined as 148 min with Canis familiaris [21]; 220 min in the assay on Canis familiaris [22]; 240 min in the assay on Canis familiaris [24]; 27 min with Oryctolagus cuniculus [25]; 37 min with Oryctolagus cuniculus [28]; 98 min in the assay with Oryctolagus cuniculus [29]. In addition, the TO with Canis familiaris [31] is given as 125 min. Also, the IC50 is 3 nM against Coagulation factor X [1], 8400 nM on Plasminogen [2], 23000 nM in [16] and 4 nM against Coagulation factor X [23]. In addition, the Concentration stood at 0.15 µM in the assay filed under Oryctolagus cuniculus [11]; 0.17 µM in the assay listed under Homo sapiens [12]; 0.57 µM in the assay filed under Canis lupus familiaris [13]; 0.34 µM in the assay filed under Homo sapiens [19]; 0.33 µM in the assay filed under Oryctolagus cuniculus [27]; 0.19 µM in the assay listed under Canis lupus familiaris [30]. Further, the results for the inhibition in assay [26] and in [32] were 24% and 32%, respectively.

Turning to `CCCCCCN(CCCCCC)CCCCCN1C(=O)C(c2cccc(C(=N)N)c2)Oc2ccccc21` (stereo not drawn), the IC50 at Coagulation factor X [1] was 1600 nM; against Plasminogen [2], 2200 nM; against Prothrombin [5] it was 1900 nM; at Serine protease 1 [4], 2500 nM.

As to `N=C(N)c1cccc(C2Oc3ccccc3N(CCCCCN3CCCCC3)C2=O)c1` (stereo not drawn), the IC50 at Coagulation factor X [1] stood at 53 nM; at Plasminogen [2], 21000 nM; at Prothrombin [5], 3400 nM; against Serine protease 1 [4], 990 nM.

Turning to `CC1CCCC(C)N1CCCCN1C(=O)C(c2cccc(C(=N)N)c2)Oc2ccccc21` (stereo not drawn), the IC50 against Coagulation factor X [1] was 12 nM; against Plasminogen [2], 38000 nM; on Prothrombin [5], 1100 nM; at Serine protease 1 [4], 300 nM.
